The values below come from ChEMBL document CHEMBL2311371, “Effects of fluorines on nonsecosteroidal vitamin D receptor agonists” (2013).

In one experiment the test system is HL-60. Description: Induction of human HL60 cell differentiation after 4 days by WST-8 assay relative to 1.25-OH2 D3. The experiment is classed as functional. The method, boiled down: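 HL-60 cells seeded 2×10^5 cells/mL in RPMI-1640 with 10% heat-inactivated FBS and antibiotics, 37 °C, 5% CO2. Cultured 4 days with 10^-10 to 10^-7 M compound. On the final day, PMA (final 100 ng/mL) plus WST-8 (final 20%) added for 90 min; absorbance change read at 450 nm. EC50 expressed as ratio to 1,25(OH)2D3 (set 100%).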

The target of experiment [1] is T1, Vitamin D3 receptor (Homo sapiens) (UniProt P11473).
T1 sequence (whole entry): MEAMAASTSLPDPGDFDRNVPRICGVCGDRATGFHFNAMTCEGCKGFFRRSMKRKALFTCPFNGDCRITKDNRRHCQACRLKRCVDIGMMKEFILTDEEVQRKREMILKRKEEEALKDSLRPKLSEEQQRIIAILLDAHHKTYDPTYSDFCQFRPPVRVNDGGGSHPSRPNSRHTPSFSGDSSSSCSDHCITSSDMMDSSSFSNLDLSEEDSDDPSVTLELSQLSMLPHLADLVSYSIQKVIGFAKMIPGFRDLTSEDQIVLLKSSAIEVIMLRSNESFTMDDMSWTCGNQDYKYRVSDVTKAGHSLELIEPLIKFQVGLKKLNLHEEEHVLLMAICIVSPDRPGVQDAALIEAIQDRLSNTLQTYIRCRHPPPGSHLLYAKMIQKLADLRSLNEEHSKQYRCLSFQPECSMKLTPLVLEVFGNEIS
As to the kind of experiment: Agonist activity at VDR in human MG-63 cells assessed as osteocalcin production compound incubated for 8 hrs measured after 4 days by EIA relative to 1,25(OH)2D3. It is filed as cell-based. The gist of the method: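 MG-63 cells seeded 2×10^3/well in serum-free MEM, 24 h at 37 °C, 5% CO2; washed and switched to 5% DCC-FBS/MEM. Serial dilutions 10^-7 to 10^-11 mol/L (0.1% DMSO) applied 8 h, then medium replaced and culture continued 4 days. Gla-type osteocalcin in supernatant measured by EIA at 450 nm against standards. EC50 expressed as ratio to 1,25(OH)2D3 (set 100%).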

In experiment [2] the target is T1, Vitamin D3 receptor (Homo sapiens). Description: Agonist activity at VDR in human MG-63 cells assessed as transcriptional activation of osteopontin gene after 3 days by luciferase reporter gene assay relative to 1,25(OH)2D3. It is filed as cell-based. The gist of the method:
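MG-63 cells seeded 2×10^3/well, 24 h at 37 °C, 5% CO2. Cotransfected with VDRE-luciferase construct (three osteopontin-promoter VDRE repeats, 0.05 µg) plus pRL-SV40 (0.001 µg) by lipofection. Kept 8 h in MEM with 5% DCC-FBS, then dosed 10^-7 to 10^-11 mol/L (0.1% DMSO) for 3 days. Dual-luciferase readout on lysates. EC50 expressed as ratio to 1,25(OH)2D3 (set 100%).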
(In general: Reporter assays use an easily measured gene product as a stand-in for the process of interest.)

As to `CCC(CC)(c1ccc(CCC(O)(C(F)(F)F)C(F)(F)F)c(C)c1)c1ccc(OC[C@@H](O)CCC(=O)[O-])c(C)c1.[Na+]`, the Activity came out at 106% with HL-60, 429% in experiment [1] and 91% in experiment [2].

As for `CCC(CC)(c1ccc(/C=C/C(O)(C(F)(F)F)C(F)(F)F)c(C)c1)c1ccc(OC[C@@H](O)CCC(=O)[O-])c(C)c1.[Na+]`, the Activity with HL-60 was 252%; in experiment [1], 3750%; in experiment [2], 592%.

Consider `CCC(CC)(c1ccc(OCC(O)CO)c(C)c1)c1ccc(OCC(O)C(C)(C)C)c(C)c1` (centres undefined) [LG-190178], for which the results for the Activity (in the experiment on HL-60; in experiment [1]) were 71% and 185%, respectively.

`CCC(CC)(c1ccc(C#CC(O)(C(F)(F)F)C(F)(F)F)c(C)c1)c1ccc(OC[C@@H](O)CCC(=O)[O-])c(C)c1.[Na+]`: the Activity with HL-60 was determined as 227%; in experiment [1], 546%; in experiment [2] it was 30%.

On to `CCC(O)(/C=C/c1ccc(C(CC)(CC)c2ccc(OC[C@@H](O)CCC(=O)[O-])c(C)c2)cc1C)CC.[Na+]`, for which the Activity was determined as 126% in the experiment with HL-60, 447% in experiment [1] and 105% in experiment [2].
